Several values for one entry are separate records, joined by “and”; a condition that tells them apart may be missing. Equal entries are not always repeated.
What was measured:
Rattus norvegicus [1] = assay: Antihypertensive activity in spontaneously hypertensive rats was measured as average blood pressure at 100 mg/kg, p.o. after 24 hours of postdose-1.; format: functional; settings: route oral
Procedure, shortened: (§1)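 Spontaneously hypertensive rats aged 12 to 16 weeks, in groups of five with systolic pressure of 170 mmHg or more. Oral dosing as a solution or suspension in 0.25% methylcellulose, 5 mL/kg, with a vehicle control group. Tail-cuff systolic pressure was read predose and 4 and 24 h after each of two doses. Values were compared with predose by Student's t test.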

Rattus norvegicus [2] = assay: Antihypertensive activity in spontaneously hypertensive rats was measured as average blood pressure at 100 mg/kg, po after 24 hours of postdose-2; format: functional; procedure, shortened: as §1
Rattus norvegicus [3] = assay: Antihypertensive activity in spontaneously hypertensive rats was measured as average blood pressure at 100 mg/kg, p.o. after 4 hours of postdose-2; format: functional; settings: route oral; procedure, shortened: as §1
Rattus norvegicus [4] = assay: Antihypertensive activity in spontaneously hypertensive rats was measured as average blood pressure at 100 mg/kg, p.o. before predose; format: functional; settings: route oral; procedure, shortened: as §1
Rattus norvegicus [5] = assay: Antihypertensive activity in spontaneously hypertensive rats was measured as average blood pressure at 100 mg/kg, p.o. after 4 hours of postdose-1.; format: functional; settings: route oral; procedure, shortened: as §1
Rattus norvegicus [6] = assay: Antihypertensive activity in spontaneously hypertensive rats was measured as average blood pressure at 30 mg/kg, p.o. after 4 hours of postdose-2; format: functional; settings: route oral; procedure, shortened: as §1
Rattus norvegicus [7] = assay: Antihypertensive activity in spontaneously hypertensive rats was measured as average blood pressure at 30 mg/kg, p.o. before predose; format: functional; settings: route oral; procedure, shortened: as §1
Rattus norvegicus [8] = assay: Antihypertensive activity in spontaneously hypertensive rats was measured as average blood pressure at 30 mg/kg, po after 4 hours of postdose-1.; format: functional; procedure, shortened: as §1
Rattus norvegicus [9] = assay: Antihypertensive activity in spontaneously hypertensive rats was measured as average blood pressure at 10 mg/kg, p.o. after 24 hours of postdose-2; format: functional; settings: route oral; procedure, shortened: as §1
Rattus norvegicus [10] = assay: Antihypertensive activity in spontaneously hypertensive rats was measured as average blood pressure at 30 mg/kg, p.o. after 24 hours of postdose-2; format: functional; settings: route oral; procedure, shortened: as §1
Rattus norvegicus [11] = assay: Antihypertensive activity in spontaneously hypertensive rats was measured as average blood pressure at 10 mg/kg, p.o. after 24 hours of postdose-1; format: functional; settings: route oral; procedure, shortened: as §1
Rattus norvegicus [12] = assay: Antihypertensive activity in spontaneously hypertensive rats was measured as average blood pressure at 10 mg/kg, p.o. after 4 hours of postdose-1.; format: functional; settings: route oral; procedure, shortened: as §1
Rattus norvegicus [13] = assay: Antihypertensive activity in spontaneously hypertensive rats was measured as average blood pressure at 10 mg/kg, p.o. after 4 hours of postdose-2; format: functional; settings: route oral; procedure, shortened: as §1
Rattus norvegicus [14] = assay: Antihypertensive activity in spontaneously hypertensive rats was measured as average blood pressure at 10 mg/kg, p.o. before predose; format: functional; settings: route oral; procedure, shortened: as §1
Rattus norvegicus [15] = assay: Antihypertensive activity in spontaneously hypertensive rats was measured as average blood pressure at 30 mg/kg, p.o. after 24 hours of postdose-1; format: functional; settings: route oral; procedure, shortened: as §1
Rattus norvegicus [16] = assay: Antihypertensive activity in spontaneously hypertensive rats was measured as average blood pressure at 100 mg/kg, p.o. after 4 hours of postdose-1; format: functional; settings: route oral; procedure, shortened: as §1
Rattus norvegicus [17] = assay: Antihypertensive activity in spontaneously hypertensive rats was measured as increase in heart rate at 100 mg/kg peroral dose; (+)=Increased heart rate; format: functional, organism-based; set-up: dose 100 mg/kg
Rattus norvegicus [18] = assay: Antihypertensive activity in spontaneously hypertensive rats was measured as average blood pressure at 50 mg/kg, p.o. after 24 hours of postdose-1; format: functional; settings: route oral; procedure, shortened: as §1
Rattus norvegicus [19] = assay: Antihypertensive activity in spontaneously hypertensive rats was measured as average blood pressure at 25 mg/kg, p.o. after 24 hours of postdose-1; format: functional; settings: route oral; procedure, shortened: as §1
Rattus norvegicus [20] = assay: Antihypertensive activity in spontaneously hypertensive rats was measured as average blood pressure at 50 mg/kg, p.o. after 4 hours of postdose-1; format: functional; settings: route oral; procedure, shortened: as §1
Rattus norvegicus [21] = assay: Antihypertensive activity in spontaneously hypertensive rats was measured as average blood pressure at 25 mg/kg, p.o. after 24 hours of postdose-2; format: functional; settings: route oral; procedure, shortened: as §1
Rattus norvegicus [22] = assay: Antihypertensive activity in spontaneously hypertensive rats was measured as average blood pressure at 50 mg/kg, p.o. after 24 hours of postdose-2; format: functional; settings: route oral; procedure, shortened: as §1
Rattus norvegicus [23] = assay: Antihypertensive activity in spontaneously hypertensive rats was measured as average blood pressure at 25 mg/kg, p.o. after 4 hours of postdose-2; format: functional; settings: route oral; procedure, shortened: as §1
Rattus norvegicus [24] = assay: Antihypertensive activity in spontaneously hypertensive rats was measured as average blood pressure at 50 mg/kg, p.o. before predose; format: functional; settings: route oral; procedure, shortened: as §1
Rattus norvegicus [25] = assay: Antihypertensive activity in spontaneously hypertensive rats was measured as average blood pressure at 25 mg/kg, p.o. before predose; format: functional; settings: route oral; procedure, shortened: as §1
Rattus norvegicus [26] = assay: Antihypertensive activity in spontaneously hypertensive rats was measured as average blood pressure at 25 mg/kg, po after 4 hours of postdose-1; format: functional; procedure, shortened: as §1
Rattus norvegicus [27] = assay: Antihypertensive activity in spontaneously hypertensive rats was measured as average blood pressure at 50 mg/kg, p.o. after 4 hours of postdose-2; format: functional; settings: route oral; procedure, shortened: as §1
Rattus norvegicus [28] = assay: Antihypertensive activity in spontaneously hypertensive rats was measured as increase in heart rate at 100 mg/kg peroral dose; (+)=increased heart rate; format: functional, organism-based; set-up: dose 100 mg/kg

| SMILES | BP (Rattus norvegicus [1]) [mmHg] | BP (Rattus norvegicus [2]) [mmHg] | BP (Rattus norvegicus [3]) [mmHg] | BP (Rattus norvegicus [4]) [mmHg] | BP (Rattus norvegicus [5]) [mmHg] | BP (Rattus norvegicus [16]) [mmHg] | also measured |
| --- | --- | --- | --- | --- | --- | --- | --- |
| N#Cc1c(-c2ccc(Cl)cc2)c(-c2ccc(Cl)cc2)nn(CCCC(=O)O)c1=O | 204 | 180 | 175 | 215 | 202 | – | – |
| CC(=O)c1c(-c2ccc(Cl)cc2)c(-c2ccc(Cl)cc2)nn(CCN=C(C)C)c1=O | 158 | 164 | 134 | 209 | 203 | – | BP (Rattus norvegicus [6]): 190 mmHg; BP (Rattus norvegicus [7]): 211 mmHg; BP (Rattus norvegicus [8]): 201 mmHg; BP (Rattus norvegicus [9]): 209 mmHg; BP (Rattus norvegicus [10]): 198 mmHg; BP (Rattus norvegicus [11]): 208 mmHg; BP (Rattus norvegicus [12]): 214 mmHg; BP (Rattus norvegicus [13]): 205 mmHg; BP (Rattus norvegicus [14]): 210 mmHg; BP (Rattus norvegicus [15]): 196 mmHg |
| CC(=O)c1c(-c2ccc(Cl)cc2)c(-c2ccc(Cl)cc2)nn(CCN2CCOCC2)c1=O | – | – | – | – | 230 | 140 | BP (Rattus norvegicus [1]; 100 mg/kg): 201 mmHg and 161 mmHg; BP (Rattus norvegicus [2]; 100 mg/kg): 222 mmHg and 177 mmHg; BP (Rattus norvegicus [3]; 100 mg/kg): 199 mmHg and 146 mmHg; BP (Rattus norvegicus [4]; 100 mg/kg): 239 mmHg and 201 mmHg |
| CC(=O)c1c(-c2ccc(Cl)cc2)c(-c2ccc(Cl)cc2)nn(C(C)CO)c1=O (stereo not drawn) | 174 | 201 | 191 | 212 | – | 186 | – |
| CN(C)c1ccc(-c2c(-c3ccc(Cl)cc3)c(-c3ccc(Cl)cc3)nn(CCO)c2=O)cc1.Cl | 199 | 208 | 188 | 223 | – | 184 | Heart rate (Rattus norvegicus [17]): Increased heart rate |
| CC(=O)c1c(-c2ccc(Cl)cc2)c(-c2ccc(Cl)cc2)nn(CCN(C)C)c1=O [listing 1 of 2 here] | 179 | 144 | 155 | 201 | 182 | – | BP (Rattus norvegicus [6]): 167 mmHg; BP (Rattus norvegicus [7]): 199 mmHg; BP (Rattus norvegicus [8]): 182 mmHg; BP (Rattus norvegicus [10]): 193 mmHg; BP (Rattus norvegicus [15]): 164 mmHg |
| CC(=O)NCCn1nc(-c2ccc(Cl)cc2)c(-c2ccc(Cl)cc2)c(C(C)=O)c1=O | 146 | 145 | 136 | 220 | – | 149 | – |
| CC(=O)c1c(-c2ccc(Cl)cc2)c(-c2ccc(Cl)cc2)nn(CCNC(C)C)c1=O | 181 | 176 | 143 | 216 | 211 | – | – |
| N=C(N)NCCN1CCCCCCC1 [GUANETHIDINE] | – | – | – | – | – | – | BP (Rattus norvegicus [18]): 166 mmHg; BP (Rattus norvegicus [19]): 181 mmHg; BP (Rattus norvegicus [20]): 154 mmHg; BP (Rattus norvegicus [21]): 183 mmHg; BP (Rattus norvegicus [22]): 146 mmHg; BP (Rattus norvegicus [23]): 163 mmHg; BP (Rattus norvegicus [24]): 187 mmHg; BP (Rattus norvegicus [25]): 194 mmHg; BP (Rattus norvegicus [26]): 163 mmHg; BP (Rattus norvegicus [27]): 138 mmHg |
| CC(=O)c1c(-c2ccc(F)cc2)c(-c2ccc(F)cc2)nn(CCO)c1=O | 160 | 180 | 166 | 186 | – | 138 | – |
| CC(C)NCCn1nc(-c2ccc(Cl)cc2)c(-c2ccc(Cl)cc2)c(C#N)c1=O.Cl | 206 | 173 | 209 | 220 | 218 | – | – |
| N#Cc1c(-c2ccc(Cl)cc2)c(-c2ccc(Cl)cc2)nn(CCO)c1=O | 158 | 152 | 145 | 200 | – | 157 | BP (Rattus norvegicus [18]): 171 mmHg; BP (Rattus norvegicus [19]): 178 mmHg; BP (Rattus norvegicus [20]): 165 mmHg; BP (Rattus norvegicus [9]): 180 mmHg; BP (Rattus norvegicus [21]): 180 mmHg; BP (Rattus norvegicus [11]): 184 mmHg; BP (Rattus norvegicus [22]): 168 mmHg; BP (Rattus norvegicus [12]): 181 mmHg; BP (Rattus norvegicus [23]): 157 mmHg; BP (Rattus norvegicus [24]): 200 mmHg; BP (Rattus norvegicus [13]): 178 mmHg; BP (Rattus norvegicus [14]): 194 mmHg; BP (Rattus norvegicus [25]): 208 mmHg; BP (Rattus norvegicus [26]): 168 mmHg; BP (Rattus norvegicus [27]): 156 mmHg |
| CC(=O)c1c(-c2ccc(Cl)cc2)c(-c2ccc(Cl)cc2)nn(CCN2CCCCC2)c1=O | 163 | 176 | 165 | 192 | 180 | – | – |
| CC(=O)c1c(-c2ccc(Cl)cc2)c(-c2ccc(Cl)cc2)nn(CCN(C)C)c1=O [listing 2 of 2 here] | – | – | – | – | – | – | Heart rate (Rattus norvegicus [28]): increased heart rate |
| C[C@](N)(Cc1ccc(O)c(O)c1)C(=O)O [METHYLDOPA] | 174 | 166 | 155 | 178 | – | 161 | – |
| CC(=O)c1c(-c2ccc(Cl)cc2)c(-c2ccc(Cl)cc2)nn(CCN(C)C)c1=O.Cl | 170 | 184 | 160 | 205 | 200 | – | – |
| CCOC(=O)N1CCN(CCn2nc(-c3ccc(Cl)cc3)c(-c3ccc(Cl)cc3)c(C(C)=O)c2=O)CC1 | 182 | 183 | 151 | 200 | 186 | – | – |
| COCCn1nc(-c2ccc(Cl)cc2)c(-c2ccc(Cl)cc2)c(C(C)=O)c1=O | 148 | 158 | 144 | 186 | – | 142 | – |
| CCOC(=O)CCCn1nc(-c2ccc(Cl)cc2)c(-c2ccc(Cl)cc2)c(C(C)=O)c1=O | 174 | 181 | 188 | 196 | 192 | – | – |

— ChEMBL document CHEMBL1121371, “Antihypertensive 5,6-diarylpyridazin-3-ones” (1980)
